ChEMBL document CHEMBL2146407, “Development of erlotinib derivatives as CIP2A-ablating agents independent of EGFR activity” (Bioorg Med Chem, 2012)
Activity calls are given as the source filed them. The rule behind the calls is not given here.

System: SK-HEP1
Assay: Induction of apoptosis in human SKHEP1 cells assessed as accumulation at sub-G1 phase at 5 uM after 24 hrs by propidium iodide staining based flow cytometry
Format: functional, cell-based
Conditions: not given
Procedure, shortened: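 SK-Hep-1 cells were treated 24 h at 5 μM, then trypsinized, pelleted, washed in PBS and stained with propidium iodide. Apoptotic cells were counted by flow cytometry as the sub-G1 fraction. Mean of n = 3 with SD; P <0.05 taken as significant.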

| Structure (SMILES) | Activity |
| --- | --- |
| C#Cc1cccc(Nc2nc(Nc3ccc(Oc4ccccc4)cc3)nc3cc(OC)c(OC)cc23)c1 | Active |
| C#Cc1cccc(Nc2nc(NCc3ccccc3)nc3cc(OC)c(OC)cc23)c1 | Active |

System: SK-HEP1
Assay: Cytotoxicity against human SKHEP1 cells assessed as growth inhibition after 48 hrs by MTT assay
Format: functional, cell-based
Conditions: SK-HEP1, 48 h
Procedure, shortened: (§1)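 MTT read-out in SK-Hep-1 cells kept in DMEM with 10% FBS, penicillin/streptomycin and amphotericin B at 37 °C under 5% CO2. Reduced dye solubilized in DMSO and absorbance read at 570 nm. The concentration giving 50% growth inhibition was interpolated from dose–response curves.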

| Structure (SMILES) | IC50 |
| --- | --- |
| C#Cc1cccc(Nc2nc(Nc3cccc(Oc4ccc(C#N)cc4)c3)nc3cc(OC)c(OC)cc23)c1 | 3.9 µM |
| C#Cc1cccc(Nc2nc(Nc3cc(C)ccc3F)nc3cc(OC)c(OC)cc23)c1 | 4.5 µM |
| C#Cc1cccc(Nc2nc(Nc3ccc(Oc4ccccc4)cc3)nc3cc(OC)c(OC)cc23)c1 | 2.8 µM |
| C#Cc1cccc(Nc2nc(Nc3ccc(Cl)c(C(F)(F)F)c3)nc3cc(OC)c(OC)cc23)c1 | 6.8 µM |
| C#Cc1cccc(Nc2nc(Nc3ccc(Oc4ccc(C#N)cc4)cc3)nc3cc(OC)c(OC)cc23)c1 | 14.5 µM |
| C#Cc1cccc(Nc2nc(Nc3cccc(Cl)c3)nc3cc(OC)c(OC)cc23)c1 | 7.1 µM |
| C#Cc1cccc(Nc2nc(NCc3ccccc3)nc3cc(OC)c(OC)cc23)c1 | 2.8 µM |

Target: T1, Epidermal growth factor receptor (Homo sapiens, UniProt P00533)
Assay: Inhibition of EGFR phosphorylation in human PC9 cells after 24 hrs by Western blot analysis
Format: cell-based, PC-9
Conditions: not given

T1 sequence (P00533 whole entry): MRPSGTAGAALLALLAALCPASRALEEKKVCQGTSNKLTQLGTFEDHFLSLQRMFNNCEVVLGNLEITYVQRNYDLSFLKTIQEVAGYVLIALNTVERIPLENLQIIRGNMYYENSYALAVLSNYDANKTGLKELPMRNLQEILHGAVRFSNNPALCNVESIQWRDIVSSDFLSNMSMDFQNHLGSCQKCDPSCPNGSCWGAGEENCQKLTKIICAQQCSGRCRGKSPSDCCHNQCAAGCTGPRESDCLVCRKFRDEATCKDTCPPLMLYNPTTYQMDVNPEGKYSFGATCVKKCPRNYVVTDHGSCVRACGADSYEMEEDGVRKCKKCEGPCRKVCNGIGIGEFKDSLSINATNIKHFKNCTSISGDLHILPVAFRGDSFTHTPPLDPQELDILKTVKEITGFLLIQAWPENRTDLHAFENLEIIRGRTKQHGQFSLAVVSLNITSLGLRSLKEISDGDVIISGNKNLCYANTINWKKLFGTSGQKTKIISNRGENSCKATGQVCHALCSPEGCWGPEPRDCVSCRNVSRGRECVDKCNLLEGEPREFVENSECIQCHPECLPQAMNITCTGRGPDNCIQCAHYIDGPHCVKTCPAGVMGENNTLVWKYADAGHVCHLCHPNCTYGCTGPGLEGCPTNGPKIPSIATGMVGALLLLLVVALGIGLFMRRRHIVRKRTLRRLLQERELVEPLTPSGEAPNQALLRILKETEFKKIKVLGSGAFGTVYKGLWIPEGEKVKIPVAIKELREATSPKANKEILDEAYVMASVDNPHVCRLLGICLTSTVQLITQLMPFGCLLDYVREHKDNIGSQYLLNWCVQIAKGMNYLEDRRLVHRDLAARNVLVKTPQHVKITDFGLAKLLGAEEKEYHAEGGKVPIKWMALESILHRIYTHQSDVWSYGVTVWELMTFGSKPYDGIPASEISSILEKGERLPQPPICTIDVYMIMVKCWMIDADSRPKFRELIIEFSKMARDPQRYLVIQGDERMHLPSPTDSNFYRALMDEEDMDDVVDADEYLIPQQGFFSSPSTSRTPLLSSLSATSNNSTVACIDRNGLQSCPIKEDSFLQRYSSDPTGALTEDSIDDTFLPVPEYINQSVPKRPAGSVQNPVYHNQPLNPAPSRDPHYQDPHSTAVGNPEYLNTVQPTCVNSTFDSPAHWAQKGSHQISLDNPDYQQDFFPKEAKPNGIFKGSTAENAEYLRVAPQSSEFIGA

| Structure (SMILES) | IC50 |
| --- | --- |
| C#Cc1cccc(Nc2nc(Cl)nc3cc(OC)c(OC)cc23)c1 | > 8 µM |

System: SK-HEP1
Assay: Inhibition of CIP2A expression in human SKHEP1 cells at 20 uM after 24 hrs by Western blot analysis
Format: functional, cell-based
Conditions: not given
Procedure, shortened: (§2)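 SK-Hep-1 cells (3 × 10^5 per 60 mm dish) were treated 24 h, in the primary screen at 20 μM. Lysates were loaded at 40 μg per lane and blotted for CIP2A against actin.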

| Structure (SMILES) | inhibition |
| --- | --- |
| C#Cc1cccc(Nc2ccnc(Nc3cccc(C#C)c3)n2)c1 | Active |
| C#Cc1cccc(Nc2nc(Nc3cccc(Oc4ccc(C#N)cc4)c3)nc3cc(OC)c(OC)cc23)c1 | Active |
| C#Cc1cccc(Nc2nc(Nc3cc(C)ccc3F)nc3cc(OC)c(OC)cc23)c1 | Active |
| C#Cc1cccc(Nc2nc(Nc3ccc(Oc4ccccc4)cc3)nc3cc(OC)c(OC)cc23)c1 | Active |
| FC(F)(F)c1cc(Nc2ccnc(Nc3ccc(Cl)c(C(F)(F)F)c3)n2)ccc1Cl | Active |
| C#Cc1cccc(Nc2nc(Nc3ccc(Cl)c(C(F)(F)F)c3)nc3cc(OC)c(OC)cc23)c1 | Active |
| Clc1nccc(Nc2ccc(Oc3ccccc3)cc2)n1 | inactive |
| C#Cc1cccc(Nc2ccnc(Cl)n2)c1 | inactive |
| C#Cc1cccc(Nc2nc(Nc3ccc(Oc4ccc(C#N)cc4)cc3)nc3cc(OC)c(OC)cc23)c1 | Active |
| C#Cc1cccc(Nc2nc(Nc3cccc(Cl)c3)nc3cc(OC)c(OC)cc23)c1 | Active |
| Clc1nccc(NCc2ccccc2)n1 | inactive |
| Clc1cccc(Nc2ccnc(Cl)n2)c1 | inactive |
| C#Cc1cccc(Nc2nc(NCc3ccccc3)nc3cc(OC)c(OC)cc23)c1 | Active |
| FC(F)(F)c1cc(Nc2ccnc(Cl)n2)ccc1Cl | inactive |

System: SK-HEP1
Assay: Inhibition of CIP2A expression in human SKHEP1 cells after 24 hrs by Western blot analysis
Format: functional, cell-based
Conditions: not given
Procedure, shortened: as §2

| Structure (SMILES) | inhibition |
| --- | --- |
| C#Cc1cccc(Nc2nc(Nc3ccc(Oc4ccccc4)cc3)nc3cc(OC)c(OC)cc23)c1 | Dose-dependent effect |

System: SK-HEP1
Assay: Cytotoxicity against human SKHEP1 cells assessed as cell death after 24 hrs by MTT assay
Conditions: not given

| Structure (SMILES) | Activity |
| --- | --- |
| C#Cc1cccc(Nc2nc(Nc3ccc(Oc4ccccc4)cc3)nc3cc(OC)c(OC)cc23)c1 | Dose-dependent effect |

System: SK-HEP1
Assay: Cytotoxicity against human SKHEP1 cells assessed as cell death after 48 hrs by MTT assay
Format: functional, cell-based
Conditions: SK-HEP1, 48 h
Procedure, shortened: as §1

| Structure (SMILES) | IC50 |
| --- | --- |
| COc1cc2nc(Cl)nc(Nc3cc(C)ccc3F)c2cc1OC | > 40 µM |
| COc1cc2nc(Cl)nc(Nc3cccc(Cl)c3)c2cc1OC | 16.5 µM |
| C#Cc1cccc(Nc2ccnc(Nc3cccc(C#C)c3)n2)c1 | 3.7 µM |
| FC(F)(F)c1cc(Nc2ccnc(Nc3ccc(Cl)c(C(F)(F)F)c3)n2)ccc1Cl | 13.8 µM |
| Clc1nccc(Nc2ccc(Oc3ccccc3)cc2)n1 | > 40 µM |
| COc1cc2nc(Cl)nc(Nc3ccc(Cl)c(C(F)(F)F)c3)c2cc1OC | 8.8 µM |
| C#Cc1cccc(Nc2ccnc(Cl)n2)c1 | > 40 µM |
| COc1cc2nc(Cl)nc(Nc3ccc(Oc4ccccc4)cc3)c2cc1OC | 15.3 µM |
| Clc1nccc(NCc2ccccc2)n1 | > 40 µM |
| C#Cc1cccc(N(C)c2nc(Cl)nc3cc(OC)c(OC)cc23)c1 | 12.3 µM |
| Clc1cccc(Nc2ccnc(Cl)n2)c1 | > 40 µM |
| COc1cc2nc(Cl)nc(Nc3cccc(Oc4ccc(C#N)cc4)c3)c2cc1OC | > 40 µM |
| COc1cc2nc(Cl)nc(Nc3ccc(O)c(C)c3)c2cc1OC | > 40 µM |
| COc1cc2nc(Cl)nc(Nc3cccc(O)c3)c2cc1OC | > 40 µM |
| COc1cc2nc(Cl)nc(NCc3ccccc3)c2cc1OC | 19.8 µM |
| FC(F)(F)c1cc(Nc2ccnc(Cl)n2)ccc1Cl | > 40 µM |

Target: Protein CIP2A (Homo sapiens) (UniProt Q8TCG1)
Assay: Inhibition of CIP2A in human SKHEP1 cells at 5 uM after 30 hrs by Western blot analysis
Format: cell-based
Conditions: SK-HEP1
Procedure, shortened: (§3)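 SK-Hep-1 cells (3 × 10^5 per 60 mm dish) were exposed to 5 μM for 30 h. Lysates were loaded at 40 μg per lane and immunoblotted for CIP2A, phospho-Akt, PARP and actin.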

| Structure (SMILES) | inhibition |
| --- | --- |
| C#Cc1cccc(Nc2nc(Nc3ccc(Oc4ccccc4)cc3)nc3cc(OC)c(OC)cc23)c1 | Active |
| COc1cc2nc(Cl)nc(Nc3cccc(O)c3)c2cc1OC | inactive |
| C#Cc1cccc(Nc2nc(NCc3ccccc3)nc3cc(OC)c(OC)cc23)c1 | Active |

Target: Protein CIP2A (Homo sapiens) (UniProt Q8TCG1)
Assay: Inhibition of CIP2A-mediated PP2A-dependent AKT phosphorylation in human SKHEP1 cells at 5 uM after 30 hrs by Western blot analysis
Format: cell-based
Conditions: SK-HEP1
Procedure, shortened: as §3

| Structure (SMILES) | inhibition |
| --- | --- |
| C#Cc1cccc(Nc2nc(Nc3ccc(Oc4ccccc4)cc3)nc3cc(OC)c(OC)cc23)c1 | Active |
| COc1cc2nc(Cl)nc(Nc3cccc(O)c3)c2cc1OC | inactive |
| C#Cc1cccc(Nc2nc(NCc3ccccc3)nc3cc(OC)c(OC)cc23)c1 | Active |

System: SK-HEP1
Assay: Induction of apoptosis in human SKHEP1 cells assessed as DNA fragmentation at 5 uM after 24 hrs by ELISA
Format: functional, cell-based
Conditions: not given
Procedure, shortened: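 DNA fragmentation was measured in SK-Hep-1 cells after 24 h of exposure, using a cell death ELISA kit.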

| Structure (SMILES) | Activity |
| --- | --- |
| C#Cc1cccc(Nc2nc(Nc3ccc(Oc4ccccc4)cc3)nc3cc(OC)c(OC)cc23)c1 | Active |
| C#Cc1cccc(Nc2nc(NCc3ccccc3)nc3cc(OC)c(OC)cc23)c1 | Active |

System: SK-HEP1
Assay: Induction of apoptosis in human SKHEP1 cells assessed as increase in PARP cleavage at 5 uM after 30 hrs by Western blot analysis
Format: functional, cell-based
Conditions: not given
Procedure, shortened: as §3

| Structure (SMILES) | Activity |
| --- | --- |
| C#Cc1cccc(Nc2nc(Nc3ccc(Oc4ccccc4)cc3)nc3cc(OC)c(OC)cc23)c1 | Active |
| COc1cc2nc(Cl)nc(Nc3cccc(O)c3)c2cc1OC | inactive |
| C#Cc1cccc(Nc2nc(NCc3ccccc3)nc3cc(OC)c(OC)cc23)c1 | Active |

Target: T1, Epidermal growth factor receptor
Assay: Inhibition of EGFR phosphorylation in human PC9 cells at 2 uM after 24 hrs by Western blot analysis
Format: cell-based
Conditions: PC-9
Procedure, shortened: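 PC9 cells (3 × 10^5 per 60 mm dish), grown in DMEM with 10% FBS at 37 °C and 5% CO2, were treated 24 h at 2 μM. Lysates were loaded at 40 μg per lane and immunoblotted for EGFR phosphorylation.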

| Structure (SMILES) | inhibition |
| --- | --- |
| C#Cc1cccc(Nc2nc(Nc3ccc(Oc4ccccc4)cc3)nc3cc(OC)c(OC)cc23)c1 | inactive |
| C#Cc1cccc(Nc2nc(NCc3ccccc3)nc3cc(OC)c(OC)cc23)c1 | inactive |

Target: Protein CIP2A (Homo sapiens) (UniProt Q8TCG1)
Assay: Inhibition of CIP2A-mediated PP2A-dependent AKT phosphorylation in human SKHEP1 cells at 5 uM after 30 hrs by Western blot analysis in presence of okadaic acid
Format: cell-based
Conditions: SK-HEP1

| Structure (SMILES) | inhibition |
| --- | --- |
| C#Cc1cccc(Nc2nc(Nc3ccc(Oc4ccccc4)cc3)nc3cc(OC)c(OC)cc23)c1 | inactive |
